Test results from ChEMBL document CHEMBL1135527, “Synthesis and evaluation of 2'-substituted 4-(4'-carboxy- or 4'-carboxymethylbenzylidene)-N-acylpiperidines: highly potent and in vivo active steroid 5alpha-reductase type 2 inhibitors” (J Med Chem, 2002).

Tests used:
[1] = target: T1, 3-oxo-5-alpha-steroid 4-dehydrogenase 1 (Homo sapiens) (UniProt P18405); experiment: Inhibition of Steroid 5-alpha-reductase type I of human DU 145 prostatic tumor cell line, at 10 uM
T1 sequence (whole entry): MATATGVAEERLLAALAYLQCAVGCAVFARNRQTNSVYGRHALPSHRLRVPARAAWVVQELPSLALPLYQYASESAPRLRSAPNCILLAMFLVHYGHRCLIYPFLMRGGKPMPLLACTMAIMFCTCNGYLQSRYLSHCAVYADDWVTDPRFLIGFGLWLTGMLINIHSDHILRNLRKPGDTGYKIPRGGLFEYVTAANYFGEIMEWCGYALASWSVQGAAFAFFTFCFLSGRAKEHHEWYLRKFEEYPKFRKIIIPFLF
Outline: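 Intact DU145 cells (type 1 source) seeded at 180 000/well and left to adhere overnight. Compound added in DMSO to complete medium, then 6 h at 37 °C in 5% CO2 with [³H]androstenedione, 5 nM. Medium extracted twice with ether, steroids separated by radio-HPLC. Product formed expressed as % of triplicate no-inhibitor controls; screened at 10 μM.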

[2] = target: T2, 3-oxo-5-alpha-steroid 4-dehydrogenase 2 (Homo sapiens, UniProt P31213); experiment: Inhibition of Steroid 5-alpha-reductase type 2 from human benign prostatic hyperplasia (BPH) tissue
T2 sequence (P31213 whole entry): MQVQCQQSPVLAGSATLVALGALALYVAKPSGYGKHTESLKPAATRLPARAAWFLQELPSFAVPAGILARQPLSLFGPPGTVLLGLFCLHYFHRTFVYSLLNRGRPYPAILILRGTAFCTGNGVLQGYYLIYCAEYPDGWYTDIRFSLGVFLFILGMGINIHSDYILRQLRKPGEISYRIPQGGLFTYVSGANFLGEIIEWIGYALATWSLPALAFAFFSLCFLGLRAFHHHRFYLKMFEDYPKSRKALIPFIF
Outline: (§1)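 Human BPH prostate 105000g pellet (nuclei, mitochondria, microsomes) prepared in citrate buffer pH 5.5. Incubation of about 125 μg protein for 30 min at 37 °C in 40 mM citrate pH 5.5 with 100 μM NADPH, 0.21 μM [1,2-³H]testosterone and 2% DMSO. Reaction stopped with NaOH, steroids extracted with ether, T/DHT separated by radio-HPLC. Single 10 μM test or IC50; duplicates.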

[3] = target: T3, 3-oxo-5-alpha-steroid 4-dehydrogenase 2 (Rattus norvegicus, UniProt P31214); experiment: (§2) Inhibition of Steroid 5-alpha-reductase type 2 of rat ventral prostate (RVP); format: tissue-based, Prostate gland
T3 sequence (P31214 whole entry): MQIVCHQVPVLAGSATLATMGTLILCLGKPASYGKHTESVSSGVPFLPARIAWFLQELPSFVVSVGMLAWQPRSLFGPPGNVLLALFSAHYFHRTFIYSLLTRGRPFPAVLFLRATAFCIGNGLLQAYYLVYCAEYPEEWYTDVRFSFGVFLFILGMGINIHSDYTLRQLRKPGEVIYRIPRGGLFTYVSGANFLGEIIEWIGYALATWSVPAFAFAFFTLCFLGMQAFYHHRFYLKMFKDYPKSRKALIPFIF
Outline: (§3)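 Type 2 source: rat ventral prostate homogenized in citrate buffer pH 5.5, 105000g pellet. About 250 μg protein incubated 30 min at 37 °C in 40 mM citrate pH 5.5 with 200 μM NADPH, 0.21 μM [1,2-³H]testosterone and 2% DMSO. NaOH stop, ether extraction, radio-HPLC of T/DHT. Result given as % inhibition at 10 μM or IC50, run in duplicate.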

[4] = target: T4, 3-oxo-5-alpha-steroid 4-dehydrogenase 1 (Rattus norvegicus, UniProt P24008); experiment: Inhibition of Steroid 5-alpha-reductase type I from rat ventral prostate (RVP); format: tissue-based, Prostate gland
T4 sequence (P24008 whole entry): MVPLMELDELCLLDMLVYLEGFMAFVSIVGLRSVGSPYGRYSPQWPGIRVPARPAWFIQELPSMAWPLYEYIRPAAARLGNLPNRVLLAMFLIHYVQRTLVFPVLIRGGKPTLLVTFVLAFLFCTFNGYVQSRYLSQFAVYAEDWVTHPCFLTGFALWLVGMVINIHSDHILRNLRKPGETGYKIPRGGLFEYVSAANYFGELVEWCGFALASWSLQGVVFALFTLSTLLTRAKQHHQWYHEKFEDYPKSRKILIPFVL
Outline: (§4)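 Rat ventral prostate 105000g pellet made in 20 mM phosphate pH 6.6 with […] and 1 mM DTT at 0–4 °C. About 250 μg protein incubated 30 min at 37 °C in 40 mM phosphate pH 6.6 with 200 μM NADPH, 0.21 μM [1,2-³H]testosterone and 2% DMSO. Ether extraction, radio-HPLC of T and DHT. % inhibition at 10 μM or IC50; duplicates.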

[5] = target: T5, 3-oxo-5-alpha-steroid 4-dehydrogenase 1 (Rattus norvegicus) (UniProt P24008); experiment: Inhibition of Steroid 5-alpha-reductase type I of rat ventral prostate (RVP); format: tissue-based; parameters: concentration or dose not given beside the values; details: Prostate gland, concentration not given here; outline: as §4
T5 sequence (whole entry): T4 sequence (P24008 whole entry)

[6] = target: T6, 3-oxo-5-alpha-steroid 4-dehydrogenase 2 (Rattus norvegicus) (UniProt P31214); experiment: as §2; parameters: concentration or dose not given beside the values; details: Prostate gland, concentration not given here; outline: as §3
T6 sequence (whole entry): T3 sequence (P31214 whole entry)

[7] = target: T7, 3-oxo-5-alpha-steroid 4-dehydrogenase 2 (Homo sapiens) (UniProt P31213); experiment: Percent of inhibition at 10 benign prostatic hyperplasia (BPH) tissue; details: concentration not given here; outline: as §1
T7 sequence (whole entry): T2 sequence (P31213 whole entry)

[8] = target: 3-oxo-5-alpha-steroid 4-dehydrogenase 2 (Homo sapiens, UniProt P31213); experiment: In vitro inhibitory activity against Steroid 5-alpha-reductase type 2 of human benign prostatic hyperplasia (BPH) tissue; outline: as §1
[9] = target: T7, 3-oxo-5-alpha-steroid 4-dehydrogenase 2 (Homo sapiens); experiment: Percent of inhibition against Steroid 5-alpha-reductase type 2 of human uM; details: concentration not given here; outline: as §1
[10] = target: T4, 3-oxo-5-alpha-steroid 4-dehydrogenase 1; experiment: In vitro inhibitory activity against Steroid 5-alpha-reductase type I of rat ventral prostate (RVP); format: tissue-based, Prostate gland; outline: as §4

inhibition [1] | IC50 [2] | IC50 [3] | IC50 [4] | inhibition [5] | inhibition [6] | SMILES | other results
20% | 210 nM | 3500 nM | 2700 nM | – | – | O=C(O)c1ccc(C=C2CCN(C(=O)C34CC5CC(CC(C5)C3)C4)CC2)c(F)c1 | –
6% | – | – | – | 49% | 43% | O=C(O)c1cccc(C=C2CCN(C(=O)C(c3ccccc3)c3ccccc3)CC2)c1 | inhibition [7]: 57%
2% | 410 nM | 1100 nM | 1100 nM | – | – | O=C(O)c1ccc(C=C2CCN(C(=O)C(c3ccccc3)c3ccccc3)CC2)c(F)c1 | –
26% | 530 nM | 370 nM | 3400 nM | – | – | O=C(O)c1ccc(C=C2CCN(C(=O)C(c3ccccc3)c3ccccc3)CC2)cc1 | –
5% | 130 nM | – | – | 55% | 43% | COc1cc(C(=O)O)ccc1C=C1CCN(C(=O)C(C2CCCCC2)C2CCCCC2)CC1 | –
22% | 830 nM | 690 nM | 540 nM | – | – | O=C(O)c1ccc(C=C2CCN(C(=O)N(c3ccccc3)c3ccccc3)CC2)cc1 | –
– | – | – | 4500 nM | – | 63% | O=C(O)Cc1ccc(C=C2CCN(C(=O)C(c3ccccc3)c3ccccc3)CC2)cc1 | IC50 [8]: 75 nM
– | – | – | – | 35% | 25% | O=C(O)c1cccc(C=C2CCN(C(=O)C(C3CCCCC3)C3CCCCC3)CC2)c1 | IC50 [8]: 700 nM
6% | 6 nM | – | – | 66% | 56% | O=C(O)Cc1ccc(C=C2CCN(C(=O)C(C3CCCCC3)C3CCCCC3)CC2)cc1 | –
8% | 1100 nM | 880 nM | 1600 nM | – | – | O=C(O)c1ccc(C=C2CCN(C(=O)CC(c3ccccc3)c3ccccc3)CC2)cc1 | –
44% | 260 nM | 2500 nM | 5600 nM | – | – | O=C(O)c1ccc(C=C2CCN(C(=O)C34CC5CC(CC(C5)C3)C4)CC2)cc1 | –
10% | 1200 nM | – | – | 52% | 51% | COc1cc(C(=O)O)ccc1C=C1CCN(C(=O)C23CC4CC(CC(C4)C2)C3)CC1 | –

The remaining lines, values behind:

SMILES | inhibition [1] | IC50 [2] | IC50 [3] | IC50 [4] | inhibition [5] | inhibition [6] | other results
COc1cc(C(=O)O)ccc1C=C1CCN(C(=O)C(c2ccccc2)c2ccccc2)CC1 | 8% | 3500 nM | 940 nM | 1900 nM | – | – | –
O=C(O)c1ccc(C=C2CCN(C(=O)C(C3CCCCC3)C3CCCCC3)CC2)cc1 [listing 1 of 2 here] | 46% | – | – | – | 51% | – | –
O=C(O)c1ccc(OC2CCN(C(=O)C(c3ccccc3)c3ccccc3)CC2)cc1 | – | – | – | – | 62% | 58% | IC50 [8]: 1300 nM
O=C(O)c1ccc(OC2CCN(C(=O)C34CC5CC(CC(C5)C3)C4)CC2)cc1 | 7% | 430 nM | – | – | 18% | 21% | –
O=C(O)c1ccc(C=C2CCN(C(=O)C(C3CCCCC3)C3CCCCC3)CC2)cc1 [listing 2 of 2 here] | – | 60 nM | 80 nM | – | – | – | –
O=C(O)c1ccc(C=C2CCN(C(=O)C(C3CCCCC3)C3CCCCC3)CC2)c(F)c1 [listing 1 of 2 here] | 12% | – | – | – | – | – | –
O=C(O)Cc1ccc(C=C2CCN(C(=O)C(C3CCCCC3)C3CCCCC3)CC2)c(F)c1 [listing 1 of 2 here] | – | 7 nM | 38 nM | 3200 nM | – | – | –
O=C(O)c1ccc(OC2CCN(C(=O)N(c3ccccc3)c3ccccc3)CC2)cc1 | 10% | – | – | – | 53% | 50% | inhibition [9]: 68%
O=C(O)Cc1ccc(C=C2CCN(C(=O)C(C3CCCCC3)C3CCCCC3)CC2)c(F)c1 [listing 2 of 2 here] | 4% | – | – | – | – | – | –
O=C(O)c1ccc(C=C2CCN(C(=O)C(C3CCCCC3)C3CCCCC3)CC2)c(F)c1 [listing 2 of 2 here] | – | 11 nM | 3000 nM | – | – | – | IC50 [10]: 1800 nM
CC(C)(C)OC(=O)N1CCC(Oc2ccc(C(=O)O)cc2)CC1 | 2% | – | – | – | 4% | 12% | inhibition [7]: 7.8%
